How the values were obtained:
[1] = Ratio of drug level in liver to plasma in C57BL/6 mouse at 1 mg/kg, po administered as single dose; format: ADME, organism-based; settings: liver and plasma, 5 mg/kg, in the assay text read “5 mg/kg” for “1 mg/kg”
In short: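 Single oral dose to healthy C57BL/6 mice. Liver and plasma drug exposure measured, three mice per time point as geometric mean, and expressed as liver-to-plasma ratio.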

Mus musculus [2] = assay: Induction of IFN-alpha production in C57BL/6 mouse liver assessed as time for peak induction of IFN-alpha at 5 mg/kg, po administered as single dose by ELISA; format: functional
In short: (§1)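 Healthy C57BL/6 mice given a single oral dose (1 or 5 mg/kg). Mouse IFN-α measured by ELISA in plasma and liver homogenates over time. Peak level (Fmax) and time of peak recorded. Three mice per time point, reported as geometric mean.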

[3] = Cmax in C57BL/6 mouse plasma at 5 mg/kg, po administered as single dose; format: ADME, organism-based; parameters: dose 5 mg/kg, route oral
In short: (§2)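 Healthy C57BL/6 mice given a single oral dose (1 or 5 mg/kg). Plasma and liver drug levels measured over time to give Tmax, Cmax and AUC0-last. Three mice per time point, reported as geometric mean.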

Mus musculus [4] = assay: Induction of IFN-alpha production in C57BL/6 mouse liver assessed as time for peak induction of IFN-alpha at 1 mg/kg, po administered as single dose by ELISA; format: functional; in short: as §1
[5] = AUClast in C57BL/6 mouse plasma at 1 mg/kg, po administered as single dose; format: ADME, organism-based; parameters: dose 1 mg/kg, time 0 - last, route oral; in short: as §2
Mus musculus [6] = assay: Induction of IFN-alpha production in C57BL/6 mouse liver assessed as peak IFN-alpha level at 1 mg/kg, po administered as single dose by ELISA; format: functional; in short: as §1
[7] = Cmax in C57BL/6 mouse plasma at 1 mg/kg, po administered as single dose; format: ADME, organism-based; parameters: dose 1 mg/kg, route oral; in short: as §2

SMILES	Kp [1]	Time (Mus musculus [2]) [h]	Cmax [3] [ng/mL]	Time (Mus musculus [4]) [h]	AUC(0-t) [5] [ng·h/mL]	Fmax (Mus musculus [6]) [pg/mg]	Cmax [7] [ng/mL]
CCCCNc1nc(N)nc2cccc(C(=O)N[C@@H](C)c3ccccc3)c12	23	4	142	–	–	–	–
CCCCNc1nc(N)nc2ccccc12	–	–	–	1	3	200	3

Reference: ChEMBL document CHEMBL4184225, “Discovery of selective 2,4-diaminoquinazoline toll-like receptor 7 (TLR 7) agonists” (Bioorg Med Chem Lett, 2018)
